From ChEMBL document CHEMBL3525992, “Identification of 20(S)-protopanaxadiol metabolites in human liver microsomes and human hepatocytes” (Drug Metab Dispos, 2011)

Legend:
[1] = tested on: Liver microsome; experiment: Drug metabolism in mixed human liver microsomes assessed as metabolite 7-2 ((2S,3S,4S,5R,6S)-6-(2-((2R,5S)-5-((3S,5R,8R,9R,10R,12R,14R,17S)-3,12-dihydroxy-4,4,8,10,14-pentamethylhexadecahydro-1H-cyclopenta[a]phenanthren-17-yl)-5-methyltetrahydrofuran-2-yl)propan-2-yloxy)-3,4,5-trihydroxytetrahydro-2H-pyran-2-carboxylic acid) formation at 50 uM after 120 mins by liquid chromatography-electrospray ionization ion trap mass spectrometry in presence of UDPGA; assay type: ADME
Summary of the method: (§1)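 Pooled human liver microsomes, 1.0 mg/ml protein, in 50 mM Tris-HCl pH 7.4 with 10 mM MgCl₂, 2 mM UDPGA and 25 µg/mL alamethicin. Preincubated 3 min at 37°C, started with substrate 50 µM (final MeOH 0.1%), run 120 min, stopped with ice-cold acetonitrile. Time-0 controls; duplicates. Analysed by LC/ESI ion-trap MSn.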

[2] = Drug excretion in Sprague-Dawley rat feces treated with 20(S)-protopanaxadiol at 100 mg/kg/day, po qd for 11 days administered via gavage by liquid chromatography-electrospray ionization ion trap mass spectrometry; assay type: ADME, organism-based; design: route oral; settings: in vivo, 264 h
Summary of the method: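 PPD given by gavage at 10 mg/ml in 0.5% carboxymethyl cellulose sodium, 0.5% polysorbate-80 and 99% saline; 20 rats, one per metabolic cage. Feces collected over 0–288 h (48 h after last dose), blanks taken before dosing, frozen at -20°C.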

[3] = Retention time of the compound treated with 20(S)-protopanaxadiol at 100 uM measured after 60 mins by liquid chromatography-electrospray ionization ion trap mass spectrometry in presence of 10 uM 3-chloroperoxybenzoic acid; assay type: physicochemical; settings: 1 h
Summary of the method: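 PPD 100 µM oxidised chemically with m-CPBA 10 µM in CH₂Cl₂, stirred at room temperature for 15 and 60 min. Mixture poured into Na₂CO₃-saturated ice water and extracted three times with ether before LC/MS analysis.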

[4] = tested on: Hepatocyte; experiment: Drug level in human hepatocytes treated with 20(S)-protopanaxadiol at 50 uM after 180 mins by liquid chromatography-electrospray ionization ion trap mass spectrometry; assay type: ADME, cell-based; settings: 3 h
Summary of the method: (§2)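 Human hepatocytes (2 million cells/ml) in Williams' E medium with substrate 50 µM, 0.5% (v/v) final MeOH, 37°C for 3 h. Negative controls were substrate at 0 h and no substrate at 3 h. Quenched with equal volume acetonitrile, in duplicate. Methanol was added, then centrifugation, dry-down and reconstitution. Analysed by C8 reversed-phase LC with formic acid/methanol–ammonium acetate gradient, ESI ion trap MSⁿ, m/z 100–800.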

[5] = tested on: Liver microsome; experiment: Retention time of the compound in mixed human liver microsomes treated with 20(S)-protopanaxadiol at 50 uM after 60 mins by liquid chromatography-electrospray ionization ion trap mass spectrometry; assay type: ADME; settings: 1 h
Summary of the method: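 Pooled HLM protein 1.0 mg/ml with substrate 50 µM in 100 mM potassium phosphate pH 7.4, 0.1% (v/v) final MeOH. Preincubated 3 min at 37°C, started with 2.0 mM NADPH, incubated 60 min. Stopped with equal volume ice-cold acetonitrile. Controls lacked NADPH or substrate, in duplicate. Analysed on C8 reversed-phase column, formic acid methanol/ammonium acetate gradient, ESI ion trap MSⁿ.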

[6] = tested on: Liver microsome; experiment: Drug level in mixed human liver microsomes treated with (20S,24S)-epoxydammarane-3,12,25-triol at 50 uM after 120 mins by liquid chromatography-electrospray ionization ion trap mass spectrometry in presence of UDPGA; assay type: ADME; settings: 2 h
Summary of the method: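 Pooled HLM protein 1.0 mg/ml in 50 mM Tris-HCl pH 7.4 with 10 mM MgCl₂, 2 mM UDPGA and 25 µg/mL alamethicin. Preincubated 3 min at 37°C, then started with substrate (50 µM). Run 120 min, stopped with equal volume ice-cold acetonitrile. 0 min incubations served as controls, in duplicate. Processed and analysed by LC/ESI ion trap MSⁿ.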

[7] = tested on: Hepatocyte; experiment: Retention time of the compound in human hepatocytes treated with 20(S)-protopanaxadiol at 50 uM after 180 mins by liquid chromatography-electrospray ionization ion trap mass spectrometry; assay type: ADME, cell-based; settings: 3 h; summary of the method: as §2
[8] = tested on: Liver microsome; experiment: Drug metabolism in mixed human liver microsomes assessed as metabolite 7-1 ((2S,3S,4S,5R,6S)-6-(2-((2S,5S)-5-((3S,5R,8R,9R,10R,12R,14R,17S)-3,12-dihydroxy-4,4,8,10,14-pentamethylhexadecahydro-1H-cyclopenta[a]phenanthren-17-yl)-5-methyltetrahydrofuran-2-yl)propan-2-yloxy)-3,4,5-trihydroxytetrahydro-2H-pyran-2-carboxylic acid) formation at 50 uM after 120 mins by liquid chromatography-electrospray ionization ion trap mass spectrometry in presence of UDPGA; assay type: ADME; summary of the method: as §1

Drug metabolism [6]	Retention_time [7]	SMILES	Drug metabolism [1]	Drug excretion [2]	Retention_time [3]	Drug metabolism [4]	Retention_time [5]	Drug metabolism [8]
		CC(C)(O)[C@H]1CC[C@@](C)([C@H]2CC[C@]3(C)[C@@H]2[C@H](O)C[C@@H]2[C@@]4(C)CC[C@H](O)C(C)(C)[C@@H]4CC[C@]23C)O1	metabolite_detected	metabolite_detected	19.8 min	metabolite_detected	19.8 min	
metabolite_detected	16 min	CC(C)(O[C@@H]1O[C@H](C(=O)O)[C@@H](O)[C@H](O)[C@H]1O)[C@@H]1CC[C@@](C)([C@H]2CC[C@]3(C)[C@@H]2[C@H](O)C[C@@H]2[C@@]4(C)CC[C@H](O)C(C)(C)[C@@H]4CC[C@]23C)O1						
		CC(C)(O)[C@@H]1CC[C@@](C)([C@H]2CC[C@]3(C)[C@@H]2[C@H](O)C[C@@H]2[C@@]4(C)CC[C@H](O)C(C)(C)[C@@H]4CC[C@]23C)O1		metabolite_detected	19.2 min	metabolite_detected	19.2 min	metabolite_detected
		CC(C)(O)[C@@H]1CC[C@@](C)([C@H]2CC[C@]3(C)[C@@H]2[C@H](O)C[C@@H]2[C@@]4(C)CCC(=O)C(C)(C)[C@@H]4CC[C@]23C)O1		metabolite_detected		metabolite_detected	19.1 min	
	13.2 min	CC(C)(O)[C@@H](O)CC[C@](C)(O)[C@H]1CC[C@]2(C)[C@@H]1[C@H](O)C[C@@H]1[C@@]3(C)CC[C@H](O)C(C)(C)[C@@H]3CC[C@]12C						
